In paper PMC9292600 (Clinical Pharmacology in Drug Development, 2021):
Like-named read-outs stand apart in the source and are kept apart here.

Experiments:
Safety and tolerability = type: in vivo, human (healthy adult participants)
Summary of the method: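 Healthy adults received single 100-mg oral doses of 4×25-mg tablets, either fasted, after a high-fat meal, or after five evening doses of rabeprazole 20 mg. Safety was monitored by physical examination, laboratory tests, ECG, concomitant medication review, and AE frequency and severity. The safety population comprised all participants receiving ≥1 dose of study medication.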

[1] = type: in vivo, human (healthy adult participants); conditions: for AUC(0-inf) / AUC(0-t) / Cmax / half-life / Tmax: human, plasma, po; for Tmax: median (range)
[2] = cited from earlier work
[3] = both acetate and freebase forms, cited from earlier work
[4] = Treatment A: 100-mg tablets, fasted, n = 24
[5] = Treatment B: 100-mg tablets + high-fat meal, n = 23
[6] = Treatment C: 100-mg tablets + rabeprazole 20 mg, n = 23
[7] = Treatment D: 100-mg oral solution, n = 24
[8] = 100-mg oral solution (test) versus 100-mg tablets (reference)
[9] = 100-mg tablets + high-fat meal (test) versus 100-mg tablets (reference)
[10] = 100-mg tablets + rabeprazole 20-mg (test) versus 100-mg tablets (reference)

## C[C@H]1Oc2cc(cnc2N)-c2c(nn(C)c2C#N)CN(C)C(=O)c2ccc(F)cc21 [Lorlatinib, (10R)‐7‐amino‐12‐fluoro‐2,10,16‐trimethyl‐15‐oxo‐10,15,16,17‐tetrahydro‐2H‐8,4‐(metheno)pyrazolo[4,3‐h][2,5,11]‐benzoxadiazacyclotetradecine‐3‐carbonitrile]
Safety and tolerability; [4]
  Participants with any serious treatment-related AE: 0 n (%)
  Participants with any treatment-emergent AE: 19 (79) n (%)
  Participants with any treatment-related AE: 19 (79) n (%)
  Treatment-related AE: Acne: 4 (17) n (%)
  Treatment-related AE: Diarrhea: 3 (13) n (%)
  Treatment-related AE: First-degree AV block: 5 (21) n (%)
  Treatment-related AE: Headache: 7 (29) n (%)
Safety and tolerability; [5]
  Participants with any serious treatment-related AE: 0 n (%)
  Participants with any treatment-emergent AE: 15 (65) n (%)
  Participants with any treatment-related AE: 15 (65) n (%)
  Treatment-related AE: Acne: 2 (9) n (%)
  Treatment-related AE: Diarrhea: 1 (4) n (%)
  Treatment-related AE: First-degree AV block: 2 (9) n (%)
  Treatment-related AE: Headache: 4 (17) n (%)
Safety and tolerability; [6]
  Participants with any serious treatment-related AE: 0 n (%)
  Participants with any treatment-emergent AE: 19 (83) n (%)
  Participants with any treatment-related AE: 19 (83) n (%)
  Treatment-related AE: Acne: 2 (9) n (%)
  Treatment-related AE: Diarrhea: 2 (9) n (%)
  Treatment-related AE: First-degree AV block: 4 (17) n (%)
  Treatment-related AE: Headache: 7 (30) n (%)
Safety and tolerability; [7]
  Participants with any serious treatment-related AE: 0 n (%)
  Participants with any treatment-emergent AE: 16 (67) n (%)
  Participants with any treatment-related AE: 16 (67) n (%)
  Treatment-related AE: Acne: 4 (17) n (%)
  Treatment-related AE: Diarrhea: 2 (8) n (%)
  Treatment-related AE: First-degree AV block: 3 (13) n (%)
  Treatment-related AE: Headache: 6 (25) n (%)
Safety and tolerability; all treatment periods
  Deaths during the study: no deaths
  Participants with serious or severe treatment-related AEs: No participants
Safety and tolerability; all treatment periods, remainder moderate
  AEs mild in severity (of all AEs): 119 of 135
[1]; [8]
  Ratio (Test/Reference) of Adjusted Means, AUCinf: 107.9%
  Ratio (Test/Reference) of Adjusted Means, AUClast: 107.8%
  Ratio (Test/Reference) of Adjusted Means, Cmax: 129.7%
[1]; [9]
  Ratio (Test/Reference) of Adjusted Means, AUCinf: 104.7%
  Ratio (Test/Reference) of Adjusted Means, AUClast: 104.6%
  Ratio (Test/Reference) of Adjusted Means, Cmax: 90.9%
[1]; [10]
  Ratio (Test/Reference) of Adjusted Means, AUCinf: 100.9%
  Ratio (Test/Reference) of Adjusted Means, AUClast: 99.7%
  Ratio (Test/Reference) of Adjusted Means, Cmax: 70.7%
[1]; 100-mg tablets, fasted (reference), mixed-effects model
  Adjusted geometric mean Cmax: 533.1 ng/mL
[1]; Treatment A: single oral 100-mg dose, tablets, fasted, n = 24, mean ± SD
  Arithmetic mean CL/F: 11.8 ± 2.5 L/h
[1]; Treatment A: single oral 100-mg dose, tablets, fasted, n = 24, value (geometric %CV)
  Geometric mean CL/F: 11.5 (24) L/h
[1]; Treatment B: single oral 100-mg dose, tablets + high-fat meal, n = 23, mean ± SD
  Arithmetic mean CL/F: 11.7 ± 2.8 L/h
[1]; Treatment B: single oral 100-mg dose, tablets + high-fat meal, n = 23, value (geometric %CV)
  Geometric mean CL/F: 11.4 (24) L/h
[1]; Treatment C: single oral 100-mg dose, tablets + rabeprazole 20 mg, fasted, n = 23, mean ± SD
  Arithmetic mean CL/F: 11.9 ± 2.5 L/h
[1]; Treatment C: single oral 100-mg dose, tablets + rabeprazole 20 mg, fasted, n = 23, value (geometric %CV)
  Geometric mean CL/F: 11.6 (24) L/h
[1]; Treatment D: single oral 100-mg dose, oral solution, fasted, n = 24, mean ± SD
  Arithmetic mean CL/F: 11.0 ± 2.4 L/h
[1]; Treatment D: single oral 100-mg dose, oral solution, fasted, n = 24, value (geometric %CV)
  Geometric mean CL/F: 10.7 (24) L/h
[1]; 100 mg, Arithmetic mean AUCinf, Treatment A: single oral 100-mg dose, tablets, fasted, n = 24, mean ± SD
  AUC(0-inf): 8960 ± 2380 ng·h/mL
[1]; 100 mg, Arithmetic mean AUCinf, Treatment B: single oral 100-mg dose, tablets + high-fat meal, n = 23, mean ± SD
  AUC(0-inf): 9030 ± 2280 ng·h/mL
[1]; 100 mg, Arithmetic mean AUCinf, Treatment D: single oral 100-mg dose, oral solution, fasted, n = 24, mean ± SD
  AUC(0-inf): 9620 ± 2440 ng·h/mL
[1]; 100 mg, Arithmetic mean AUClast, Treatment A: single oral 100-mg dose, tablets, fasted, n = 24, mean ± SD
  AUC(0-t): 8380 ± 1990 ng·h/mL
[1]; 100 mg, Arithmetic mean AUClast, Treatment B: single oral 100-mg dose, tablets + high-fat meal, n = 23, mean ± SD
  AUC(0-t): 8460 ± 1940 ng·h/mL
[1]; 100 mg, Arithmetic mean AUClast, Treatment D: single oral 100-mg dose, oral solution, fasted, n = 24, mean ± SD
  AUC(0-t): 8990 ± 2040 ng·h/mL
[1]; 100 mg, Arithmetic mean Cmax, Treatment A: single oral 100-mg dose, tablets, fasted, n = 24, mean ± SD
  Cmax: 559 ± 115 ng/mL
[1]; 100 mg, Arithmetic mean Cmax, Treatment D: single oral 100-mg dose, oral solution, fasted, n = 24, mean ± SD
  Cmax: 722 ± 185 ng/mL
[1]; 100 mg, Arithmetic mean t1/2, Treatment A: single oral 100-mg dose, tablets, fasted, n = 24, mean ± SD
  half-life: 24.2 ± 5.2 h
[1]; 100 mg, Arithmetic mean t1/2, Treatment B: single oral 100-mg dose, tablets + high-fat meal, n = 23, mean ± SD
  half-life: 23.7 ± 6 h
[1]; 100 mg, Arithmetic mean t1/2, Treatment D: single oral 100-mg dose, oral solution, fasted, n = 24, mean ± SD
  half-life: 24.1 ± 5.4 h
[1]; 100 mg, Geometric mean AUCinf, Treatment A: single oral 100-mg dose, tablets, fasted, n = 24, value (geometric %CV)
  AUC(0-inf): 8710 ng·h/mL
[1]; 100 mg, Geometric mean AUCinf, Treatment B: single oral 100-mg dose, tablets + high-fat meal, n = 23, value (geometric %CV)
  AUC(0-inf): 8780 ng·h/mL
[1]; 100 mg, Geometric mean AUCinf, Treatment D: single oral 100-mg dose, oral solution, fasted, n = 24, value (geometric %CV)
  AUC(0-inf): 9360 ng·h/mL
[1]; 100 mg, Geometric mean AUClast, Treatment B: single oral 100-mg dose, tablets + high-fat meal, n = 23, value (geometric %CV)
  AUC(0-t): 8260 ng·h/mL
[1]; 100 mg, Geometric mean AUClast, Treatment D: single oral 100-mg dose, oral solution, fasted, n = 24, value (geometric %CV)
  AUC(0-t): 8790 ng·h/mL
[1]; 100 mg, Geometric mean Cmax, Treatment A: single oral 100-mg dose, tablets, fasted, n = 24, value (geometric %CV)
  Cmax: 548 ng/mL
[1]; 100 mg, Geometric mean Cmax, Treatment B: single oral 100-mg dose, tablets + high-fat meal, n = 23, value (geometric %CV)
  Cmax: 489 ng/mL
[1]; 100 mg, Geometric mean Cmax, Treatment D: single oral 100-mg dose, oral solution, fasted, n = 24, value (geometric %CV)
  Cmax: 705 ng/mL
[1]; 100 mg, Treatment B: single oral 100-mg dose, tablets + high-fat meal, n = 23
  Tmax: 2 h
[1]; 100 mg, Treatment D: single oral 100-mg dose, oral solution, fasted, n = 24
  Tmax: 1 h
[1]; Arithmetic mean AUCinf, Treatment C: single oral 100-mg dose, tablets + rabeprazole 20 mg, fasted, n = 23, mean ± SD
  AUC(0-inf): 8880 ± 2430 ng·h/mL
[1]; Arithmetic mean AUClast, Treatment C: single oral 100-mg dose, tablets + rabeprazole 20 mg, fasted, n = 23, mean ± SD
  AUC(0-t): 8190 ± 1930 ng·h/mL
[1]; Arithmetic mean Cmax, Treatment C: single oral 100-mg dose, tablets + rabeprazole 20 mg, fasted, n = 23, mean ± SD
  Cmax: 398 ± 114 ng/mL
[1]; Geometric mean AUCinf, Treatment C: single oral 100-mg dose, tablets + rabeprazole 20 mg, fasted, n = 23, value (geometric %CV)
  AUC(0-inf): 8630 ng·h/mL
[1]; Geometric mean AUClast, Treatment C: single oral 100-mg dose, tablets + rabeprazole 20 mg, fasted, n = 23, value (geometric %CV)
  AUC(0-t): 8010 ng·h/mL
[1]; Geometric mean Cmax, Treatment C: single oral 100-mg dose, tablets + rabeprazole 20 mg, fasted, n = 23, value (geometric %CV)
  Cmax: 383 ng/mL
[1]; Treatment C: single oral 100-mg dose, tablets + rabeprazole 20 mg, fasted, n = 23
  Tmax: 2 h
[1]; single 100-mg oral dose, fasted
  Higher Cmax with the oral solution than with the tablet formulation: ~30%
[2]; 100 mg/100 μCi [14C]lorlatinib
  Geometric mean maximum plasma concentration (Cmax): about 600 ng/mL
  Renal clearance: 1.6 mL/min
  Urinary excretion of unchanged lorlatinib: ~0.7%
[2]; human ADME studies
  Mean terminal plasma elimination half-life (t1/2): about 20 hours
[3]; pH 7.7
  Aqueous solubility: 100 µg/mL
[3]; pH <2
  Aqueous solubility: > 10000 µg/mL
